Data from ChEMBL document CHEMBL1124216, “A novel class of potential central nervous system agents. 3-Phenyl-2-(1-piperazinyl)-5H-1-benzazepines” (1988).

How the values were obtained:
Type in all cases: functional
Mus musculus [1] = experiment: Antimaximal electroshock seizure (MES) activity in mice after peroral administration of 100 mg/kg of compound; 3/5; conditions: route oral
Mus musculus [2] = experiment: Antitremorine activity(TRM) of mice after peroral administration of 100 mg/kg of compound; No inhibition; conditions: route oral
Mus musculus [3] = experiment: Antireserpine activity (RES) of mice after peroral administration of 100 mg/kg of compound; No inhibition; conditions: route oral
Mus musculus [4] = experiment: Antimaximal electroshock seizure activity was determined in mice when administered perorally; conditions: po
Mus musculus [5] = experiment: Antiexploratory activity (EXPL) of mice determined by an antimex activity meter, 100 mg/kg of dose was administered perorally; No inhibition; conditions: route oral
Mus musculus [6] = experiment: Antipentylene tetrazole activity was determined in mice when administered perorally; conditions: po
Procedure, shortened: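 Groups of five male Std-ddY mice received compound orally in 0.5% tragacanth, then pentylenetetrazole 175 mg/kg ip. Blockade of the tonic extensor component scored as anticonvulsant. ED50 was the dose protecting 50% of animals (Litchfield-Wilcoxon).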

Mus musculus [7] = experiment: Antiexploratory activity (EXPL) of mice determined by an antimex activity meter, 100 mg/kg of dose was administered perorally; conditions: route oral
Mus musculus [8] = experiment: Antimaximal electroshock seizure (MES) activity in mice after peroral administration of 100 mg/kg of compound; 0/5; conditions: route oral
Mus musculus [9] = experiment: Antiexploratory activity (EXPL) of mice determined by an antimex activity meter, 50 mg/kg of dose was administered perorally; No inhibition; conditions: route oral
Mus musculus [10] = experiment: Antireserpine activity (RES) of mice after peroral administration of mg/kg of compound; Slight inhibition (31-50%)
Mus musculus [11] = experiment: Antireserpine activity (RES) of mice after peroral administration of 100 mg/kg of compound; Moderate inhibition (51-71%); conditions: route oral
Mus musculus [12] = experiment: Antitremorine activity(TRM) of mice after peroral administration of 100 mg/kg of compound; conditions: route oral
Mus musculus [13] = experiment: Antimaximal electroshock seizure (MES) activity in mice after peroral administration of 100 mg/kg of compound; 5/5; conditions: route oral
Mus musculus [14] = experiment: 3,4 -Dihydroxy phenylacetic acid (DOPAC) levels in mouse brain at 50 mg/kg dose.
Procedure, shortened: (§1)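 Male Std-ddY mice (20-25 g) dosed orally with compound dissolved or suspended in 0.5% aqueous tragacanth. DOPAC measured fluorometrically after purification by column chromatography on Sephadex G-10 and QAE-Sephadex. Brains from five mice per compound pooled for the determination.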

Mus musculus [15] = experiment: The homovanillic acid (HVA)levels in mouse brain at 10 mg/kg of dose.
Procedure, shortened: (§2)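 Male Std-ddY mice (20-25 g) dosed orally with compound in 0.5% aqueous tragacanth (solution or suspension). Brain homovanillic acid (HVA) determined by a published method. Brains from five mice per compound pooled for one determination.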

Mus musculus [16] = experiment: Concentration of compound that causes catalepsy in the mice when administered perorally; conditions: po
Procedure, shortened: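 Male Std-ddY mice were dosed orally, vehicle 0.5% aqueous tragacanth. At 2 h, forepaws were placed on a rod 4.5 cm high. Failure to remove the paws within 30 s in three successive trials was scored cataleptic. ED50 was the dose giving catalepsy in 50% of mice (Litchfield-Wilcoxon).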

Mus musculus [17] = experiment: Antiexploratory activity (EXPL) of mice determined by an antimex activity meter, 50 mg/kg of dose was administered perorally; conditions: route oral
Procedure, shortened: (§3)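 Male Std-ddY mice (20-25 g), five per dose, given compound orally in 0.5% aqueous tragacanth. Two hours later each mouse was placed in the activity-meter cage and locomotor activity was counted for 3 min. Suppression is expressed as percent inhibition of control. ED50 (dose giving 50% inhibition) calculated by Litchfield-Wilcoxon.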

Canis familiaris [18] = experiment: Inhibition of apomorphine induced emesis in dogs when administered perorally; conditions: Canis lupus familiaris, po
Procedure, shortened: (§4)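 Beagle dogs (10-15 kg), groups of three, given compound po in a gelatin capsule; 2 h later apomorphine hydrochloride 0.3 mg/kg sc. Vomiting counted for 1 h; mean inhibition as percent of control. ED50 is the dose giving 50% inhibition of emesis, by Litchfield-Wilcoxon.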

Mus musculus [19] = experiment: Inhibition of conditioned avoidance response in mice when administered perorally; conditions: po
Procedure, shortened: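 One-way active avoidance in male Std-ddY mice in a dark/light two-compartment box. Mice trained to move to the lit side on a warning stimulus to escape floor shock; groups of 10 avoiding at >80% in 10 trials. Compound po in 0.5% tragacanth. ED50 is the dose halving avoidance rate (Litchfield-Wilcoxon).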

Rattus norvegicus = experiment: Inhibition of self stimulation response in rats when administered perorally.; conditions: po
Procedure, shortened: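 Male Wistar HLA rats (300-400 g) with chronic electrodes implanted in the lateral posterior hypothalamus; only rats lever-pressing steadily at 50-100/min were used. Compound given po in 0.5% tragacanth. Self-stimulation counted for 10 min before and 2 h after dosing. ED50 is the dose giving ≥50% rate inhibition in 50% of rats (Litchfield-Wilcoxon).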

Mus musculus [20] = experiment: The homovanillic acid (HVA)levels in mouse brain at 50 mg/kg of dose.; procedure, shortened: as §2
Canis familiaris [21] = experiment: Inhibition of apomorphine induced emesis in dogs at 1 mg/kg of dose.; conditions: Canis lupus familiaris; procedure, shortened: as §4
Mus musculus [22] = experiment: Antiexploratory activity (EXPL) of mice determined by an antimex activity meter, when administered perorally; conditions: po; procedure, shortened: as §3
Mus musculus [23] = experiment: Antiexploratory activity (EXPL) of mice determined by an antimex activity meter, 10 mg/kg of dose was administered perorally; conditions: route oral; procedure, shortened: as §3
Mus musculus [24] = experiment: 3,4 -Dihydroxy phenylacetic acid (DOPAC) levels in mouse brain at 10 mg/kg dose.; procedure, shortened: as §1
Mus musculus [25] = experiment: Concentration of compound that causes ptosis in the mice when administered perorally; conditions: po
Procedure, shortened: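 Five male Std-ddY mice per group were dosed orally in 0.5% aqueous tragacanth. At 2 h, eyelid closure was scored macroscopically (8 open to 0 fully closed). Group mean scores formed a dose-response curve. ED50 was the dose reducing the mean score to 50%.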

`Cc1ccc2c(c1)CC=C(c1ccccc1)C(N1CCN(C)CC1)=N2.Cl.Cl` showed an Activity (Mus musculus [1]) of 3, an inhibition in vivo at 100 mg/kg (Mus musculus [2]) of under 30% and an inhibition in vivo at 100 mg/kg (Mus musculus [3]) of under 30%. It also gave an ED50 (Mus musculus [4]) of 86.1 mg/kg, an inhibition in vivo at 100 mg/kg (Mus musculus [5]) of under 30% and an ED50 (Mus musculus [6]) of 50.9 mg/kg.

With `Cl.Cl.OCCN1CCN(C2=Nc3ccc(F)cc3CC=C2c2ccccc2)CC1` the inhibition in vivo at 100 mg/kg (Mus musculus [7]) was over 71%, the Activity (Mus musculus [8]) was 0 and the inhibition in vivo at 100 mg/kg (Mus musculus [2]) was under 30%. It also gave an inhibition in vivo at 100 mg/kg (Mus musculus [3]) of under 30%, an ED50 (Mus musculus [4]) of over 500 mg/kg and an ED50 (Mus musculus [6]) of over 500 mg/kg.

Work on `Cl.Cl.OCCN1CCN(C2=Nc3ccccc3CC=C2c2cccc(Cl)c2)CC1` yielded an Activity (Mus musculus [8]) of 0, an inhibition in vivo at 50 mg/kg (Mus musculus [9]) of under 30% and an Inhibition (Mus musculus [10]) of 31%.

`CN1CCN(C2=Nc3ccccc3CC=C2c2cccc(Cl)c2)CC1.Cl.Cl` was tested, and the Activity (Mus musculus [8]) was 0, the inhibition in vivo at 100 mg/kg (Mus musculus [11]) was 51% and the inhibition in vivo at 50 mg/kg (Mus musculus [9]) was under 30%.

For `CN1CCN(C2=Nc3ccc(Br)cc3CC=C2c2ccccc2)CC1.Cl.Cl`, the inhibition in vivo at 100 mg/kg (Mus musculus [12]) was over 71%, the Activity (Mus musculus [13]) was 5 and the inhibition in vivo at 100 mg/kg (Mus musculus [3]) was under 30%. The ED50 (Mus musculus [4]) was 31.2 mg/kg, the inhibition in vivo at 100 mg/kg (Mus musculus [5]) was under 30% and the ED50 (Mus musculus [6]) was 8.3 mg/kg.

Work on `CN1CCN(C2=Nc3cc(Cl)ccc3Nc3ccccc32)CC1` [CLOZAPINE] yielded a Control % at 50 mg/kg (Mus musculus [14]) of 324%, a Control % at 10 mg/kg (Mus musculus [15]) of 106% and an ED50 (Mus musculus [16]) of over 100 mg/kg. For the same molecule, the inhibition in vivo at 50 mg/kg (Mus musculus [17]) was 87.8%, the ED50 (Canis familiaris [18]) was 12.6 mg/kg and the ED50 (Mus musculus [19]) was 9.68 mg/kg. It also gave an ED50 (Rattus norvegicus) of 77.1 mg/kg, a Control % at 50 mg/kg (Mus musculus [20]) of 274% and an inhibition in vivo at 1 mg/kg (Canis familiaris [21]) of 27.4%. The ED50 (Mus musculus [22]) was 8.45 mg/kg, the inhibition in vivo at 10 mg/kg (Mus musculus [23]) was 50.6% and the Control % at 10 mg/kg (Mus musculus [24]) was 128%. The ED50 (Mus musculus [25]) was 15.8 mg/kg.
